According to ChEMBL document CHEMBL1131833, “Synthesis and cytotoxic activity of N-(2-pyridylsulfenyl)urea derivatives. A new class of potential antineoplastic agents” (Bioorg Med Chem Lett, 1999):

How the values were obtained:
Assay type in all cases: functional, cell-based
Calu-1 = experiment: Cytotoxicity against HTB-54 lung carcinoma cell line; conditions: Homo sapiens
In short: (§1)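 Growth inhibition read by cell counting after 3 days of continuous exposure to 100, 10, 1, 0.1 or 0.01 µM compound. Parallel cultures counted daily to confirm exponential growth. IC50 from the counts; where inhibition stayed low across the range, reported as > highest tested concentration.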

HT-29 = experiment: Cytotoxicity against HT-29 colon carcinoma cell line; conditions: Homo sapiens; in short: as §1
K562 = experiment: Cytotoxicity against K-562 myelocytic leukemia cell line; conditions: Homo sapiens; in short: as §1
CCRF-CEM = experiment: Cytotoxicity against CCRF-CEM lymphocytic leukemia cell line; conditions: Homo sapiens; in short: as §1
MEL-AC cell line = experiment: Cytotoxicity against MEL-AC melanoma cell line; conditions: Homo sapiens; in short: as §1
Homo sapiens = species: Homo sapiens; experiment: Cytotoxicity against normal PMBC cells in clonogenic assay
In short: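 Human peripheral blood mononuclear cells at 2.0-2.5 ×10^6 cells/mL in Iscove's medium. Clonogenic methylcellulose culture (0.9% final) with 30% fetal calf serum, 10% PHA-LCM and 6 U recombinant human erythropoietin plus compound, 14 days at 37°C. Colonies counted; at least 3 independent experiments, each in triplicate, per compound and concentration.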

Structure (SMILES)	IC50 (Calu-1) [µM]	IC50 (HT-29) [µM]	IC50 (K562) [µM]	IC50 (CCRF-CEM) [µM]	IC50 (MEL-AC cell line) [µM]	IC50 (Homo sapiens) [µM]
CCOC(=O)c1cccnc1S(=O)(=O)NC(=O)Nc1ncccn1	1.6	> 100	53	3.5	1.2	
CCOC(=O)c1cccnc1SNC(=O)Nc1nc(OC)cc(OC)n1	74	96	43	0.7	43	
CCOC(=O)c1cccnc1S(=O)(=O)NC(=O)Nc1ccc(Cl)cc1	> 100	> 100	14	4.3	> 100	
CCOC(=O)c1cc([N+](=O)[O-])cnc1SNC(=O)Nc1ncccn1	14	> 100	0.2	1.5	0.2	
CCOC(=O)c1cccnc1SNC(=O)Nc1ncccn1	1.8	4.8	1	15	34	13.6
COc1cccc2c1C(=O)c1c(O)c3c(c(O)c1C2=O)C[C@@](O)(C(=O)CO)C[C@@H]3O[C@H]1C[C@H](N)[C@H](O)[C@H](C)O1 [DOXORUBICIN]	1.1	0.7	1		1.2	39.4
